Measured values: ChEMBL document CHEMBL1121529, “Synthesis of [82Br]bromperidol and preliminary tissue distribution studies in the rat” (J Med Chem, 1980)

Legend:
Design in all cases: dose 0.2 mg/kg, route intravenous
[1] = system: Rattus norvegicus; assay: Tested for the tissue distribution of Br activity at 45 min in brain following intravenous injection in rat at the dose of 0.2 mg/kg; assay type: ADME, organism-based; details: in vivo, 0.75 h
In short: (§1)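 Male Sprague-Dawley rats (300-320 g, fed ad libitum) anesthetized with sodium pentobarbital 45 mg/kg, then given an iv bolus into the jugular vein of 19-22 µCi (0.2 mg/kg) [82Br]bromperidol in propylene glycol-ethanol-water (40:20:40), pH 4. Rats serially sacrificed by cardiac puncture. Organs counted 100 s at ~12 000 cpm with decay correction. Values are % dose/g, mean and SD of three.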

[2] = system: Rattus norvegicus; assay: Tested for the tissue distribution of Br activity at 120 min in brain following intravenous injection in rat at the dose of 0.2 mg/kg; assay type: ADME, organism-based; details: in vivo, 2 h; in short: as §1
[3] = system: Rattus norvegicus; assay: Tested for the tissue distribution of Br activity at 120 min in blood following intravenous injection in rat at the dose of 0.2 mg/kg; assay type: ADME, organism-based; details: in vivo, 2 h; in short: as §1
[4] = system: Rattus norvegicus; assay: Tested for the tissue distribution of Br activity at 30 min in liver following intravenous injection in rat at the dose of 0.2 mg/kg; assay type: ADME, organism-based; details: in vivo, 0.5 h; in short: as §1
[5] = system: Rattus norvegicus; assay: Tested for the tissue distribution of Br activity at 120 min in liver following intravenous injection in rat at the dose of 0.2 mg/kg; assay type: ADME, organism-based; details: in vivo, 2 h; in short: as §1
[6] = system: Rattus norvegicus; assay: Tested for the tissue distribution of Br activity at 30 min in brain following intravenous injection in rat at the dose of 0.2 mg/kg; assay type: ADME, organism-based; details: in vivo, 0.5 h; in short: as §1
[7] = system: Rattus norvegicus; assay: Tested for the tissue distribution of Br activity at 60 min in kidney following intravenous injection in rat at the dose of 0.2 mg/kg; assay type: ADME, organism-based; details: in vivo, 1 h; in short: as §1
[8] = system: Rattus norvegicus; assay: Tested for the tissue distribution of Br activity at 45 min in liver following intravenous injection in rat at the dose of 0.2 mg/kg; assay type: ADME, organism-based; details: in vivo, 0.75 h; in short: as §1
[9] = system: Rattus norvegicus; assay: Tested for the tissue distribution of Br activity at 15 min in brain following intravenous injection in rat at the dose of 0.2 mg/kg; assay type: ADME, organism-based; details: in vivo, 0.25 h; in short: as §1
[10] = system: Rattus norvegicus; assay: Tested for the tissue distribution of Br activity at 15 min in lungs following intravenous injection in rat at the dose of 0.2 mg/kg; assay type: ADME, organism-based, Lung; details: in vivo, 0.25 h; in short: as §1
[11] = system: Rattus norvegicus; assay: Tested for the tissue distribution of Br activity at 30 min in lung following intravenous injection in rat at the dose of 0.2 mg/kg; assay type: ADME, organism-based; details: in vivo, 0.5 h; in short: as §1
[12] = system: Rattus norvegicus; assay: Tested for the tissue distribution of Br activity at 120 min in kidney following intravenous injection in rat at the dose of 0.2 mg/kg; assay type: ADME, organism-based; details: in vivo, 2 h; in short: as §1
[13] = system: Rattus norvegicus; assay: Tested for the tissue distribution of Br activity at 60 min in liver following intravenous injection in rat at the dose of 0.2 mg/kg; assay type: ADME, organism-based; details: in vivo, 1 h; in short: as §1
[14] = system: Rattus norvegicus; assay: Tested for the tissue distribution of Br activity at 15 min in liver following intravenous injection in rat at the dose of 0.2 mg/kg; assay type: ADME, organism-based; details: in vivo, 0.25 h; in short: as §1
[15] = system: Rattus norvegicus; assay: Tested for the tissue distribution of Br activity at 45 min in blood following intravenous injection in rat at the dose of 0.2 mg/kg; assay type: ADME, organism-based; details: in vivo, 0.75 h; in short: as §1
[16] = system: Rattus norvegicus; assay: Tested for the tissue distribution of Br activity at 30 min in kidney following intravenous injection in rat at the dose of 0.2 mg/kg; assay type: ADME, organism-based; details: in vivo, 0.5 h; in short: as §1
[17] = system: Rattus norvegicus; assay: Tested for the tissue distribution of Br activity at 60 min in lung following intravenous injection in rat at the dose of 0.2 mg/kg; assay type: ADME, organism-based; details: in vivo, 1 h; in short: as §1
[18] = system: Rattus norvegicus; assay: Tested for the tissue distribution of Br activity at 45 min in kidney following intravenous injection in rat at the dose of 0.2 mg/kg; assay type: ADME, organism-based; details: in vivo, 0.75 h; in short: as §1
[19] = system: Rattus norvegicus; assay: Tested for the tissue distribution of Br activity at 60 min in blood following intravenous injection in rat at the dose of 0.2 mg/kg; assay type: ADME, organism-based; details: in vivo, 1 h; in short: as §1
[20] = system: Rattus norvegicus; assay: Tested for the tissue distribution of Br activity at 60 min in brain following intravenous injection in rat at the dose of 0.2 mg/kg; assay type: ADME, organism-based; details: in vivo, 1 h; in short: as §1
[21] = system: Rattus norvegicus; assay: Tested for the tissue distribution of Br activity at 45 min in lung following intravenous injection in rat at the dose of 0.2 mg/kg; assay type: ADME, organism-based; details: in vivo, 0.75 h; in short: as §1
[22] = system: Rattus norvegicus; assay: Tested for the tissue distribution of Br activity at 30 min in blood following intravenous injection in rat at the dose of 0.2 mg/kg; assay type: ADME, organism-based; details: in vivo, 0.5 h; in short: as §1
[23] = system: Rattus norvegicus; assay: Tested for the tissue distribution of Br activity at 15 min in blood following intravenous injection in rat at the dose of 0.2 mg/kg; assay type: ADME, organism-based; details: in vivo, 0.25 h; in short: as §1
[24] = system: Rattus norvegicus; assay: Tested for the tissue distribution of Br activity at 15 min in kidney following intravenous injection in rat at the dose of 0.2 mg/kg; assay type: ADME, organism-based; details: in vivo, 0.25 h; in short: as §1
[25] = system: Rattus norvegicus; assay: Tested for the tissue distribution of Br activity at 120 min in lung following intravenous injection in rat at the dose of 0.2 mg/kg; assay type: ADME, organism-based; details: in vivo, 2 h; in short: as §1

Dose/g [1]: 0.41%
Dose/g [2]: 0.2%
Dose/g [3]: 0.12%
Dose/g [4]: 1.66%
Dose/g [5]: 1.44%
Dose/g [6]: 0.41%
Dose/g [7]: 0.93%
Dose/g [8]: 1.7%
Dose/g [9]: 0.58%
Dose/g [10]: 5.07%
Dose/g [11]: 3.17%
Dose/g [12]: 0.61%
Dose/g [13]: 1.58%
Dose/g [14]: 1.53%
Dose/g [15]: 0.14%
Dose/g [16]: 1.2%
Dose/g [17]: 2.25%
Dose/g [18]: 1.03%
Dose/g [19]: 0.14%
Dose/g [20]: 0.32%
Dose/g [21]: 2.75%
Dose/g [22]: 0.14%
Dose/g [23]: 0.15%
Dose/g [24]: 1.63%
Dose/g [25]: 1.23%
Structure (SMILES): O=C(CCCN1CCC(O)(c2ccc(Br)cc2)CC1)c1ccc(F)cc1 [BROMPERIDOL]
